From PubChem
Most compounds without a hit are left out; they make up all but 2.3% or so of the library.
TRPC4 inh = inhibitors of mouse TRPC4 channel, primary screen, Fluo4 calcium, HEK293 TRPC4beta/mu-opioid cells | B-score at 10 µM | Short transient receptor potential channel 4 (Mus musculus), Q9QUQ5 | DAMGO-evoked Fluo4 calcium flux; stronger effect = lower value | AID 2247, 2010 | 0.39% of 300,000 active;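 active = B-score over 3 SD under the library average, no early fluorescence shift, positive overall ratio signal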
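Assay system: TRPC4beta/mu-opioid receptor HEK293 cell line; compound dosing: single concentration per test compound; detection: Fluo4 Ca2+ flux fluorescence; evaluation: per-well B score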
TRPC4 agonist = activators of mouse TRPC4 channel, primary screen, Fluo4 calcium, HEK293 TRPC4beta/mu-opioid cells; Fluo4 calcium fluorescence; stronger effect = higher value; B-score at 10 µM; 0.49% of 310,000 active; Short transient receptor potential channel 4 (Mus musculus), Q9QUQ5;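 active = B-score above 5 SD of library B-scores, and initial fluorescence ratio not above library mean plus 5 SD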;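 note: positive B-score marks a calcium rise read as TRPC4 activation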
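Material: HEK293 stable line with TRPC4beta plus mu-opioid receptor; technique: Fluo4 calcium-sensitive dye fluorescence, kinetic, 1 Hz baseline; timing: Fluo4 dye loading 45 min at room temperature, 110 s recording; controls: assay buffer as low control, maximal DAMGO as high control; read-out: integrated baseline-normalised fluorescence ratio, converted to per-well B score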
TRPC6 activator = mouse TRPC6 channel activators, primary screen, cell-based, HEK293, membrane potential dye; B-score at 10 µM; 0.13% of 310,000 active; HEK293-TRPC6 membrane potential dye fluorescence; stronger effect = higher value; Short transient receptor potential channel 6 (Mus musculus), Q61143;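 active = B-score of the integrated fluorescence ratio above library mean plus 3 SD, and starting fluorescence ratio within library mean plus 5 SD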;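 note: higher score means more depolarization so channel activation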
Target sequence (Q61143 whole entry, looked up): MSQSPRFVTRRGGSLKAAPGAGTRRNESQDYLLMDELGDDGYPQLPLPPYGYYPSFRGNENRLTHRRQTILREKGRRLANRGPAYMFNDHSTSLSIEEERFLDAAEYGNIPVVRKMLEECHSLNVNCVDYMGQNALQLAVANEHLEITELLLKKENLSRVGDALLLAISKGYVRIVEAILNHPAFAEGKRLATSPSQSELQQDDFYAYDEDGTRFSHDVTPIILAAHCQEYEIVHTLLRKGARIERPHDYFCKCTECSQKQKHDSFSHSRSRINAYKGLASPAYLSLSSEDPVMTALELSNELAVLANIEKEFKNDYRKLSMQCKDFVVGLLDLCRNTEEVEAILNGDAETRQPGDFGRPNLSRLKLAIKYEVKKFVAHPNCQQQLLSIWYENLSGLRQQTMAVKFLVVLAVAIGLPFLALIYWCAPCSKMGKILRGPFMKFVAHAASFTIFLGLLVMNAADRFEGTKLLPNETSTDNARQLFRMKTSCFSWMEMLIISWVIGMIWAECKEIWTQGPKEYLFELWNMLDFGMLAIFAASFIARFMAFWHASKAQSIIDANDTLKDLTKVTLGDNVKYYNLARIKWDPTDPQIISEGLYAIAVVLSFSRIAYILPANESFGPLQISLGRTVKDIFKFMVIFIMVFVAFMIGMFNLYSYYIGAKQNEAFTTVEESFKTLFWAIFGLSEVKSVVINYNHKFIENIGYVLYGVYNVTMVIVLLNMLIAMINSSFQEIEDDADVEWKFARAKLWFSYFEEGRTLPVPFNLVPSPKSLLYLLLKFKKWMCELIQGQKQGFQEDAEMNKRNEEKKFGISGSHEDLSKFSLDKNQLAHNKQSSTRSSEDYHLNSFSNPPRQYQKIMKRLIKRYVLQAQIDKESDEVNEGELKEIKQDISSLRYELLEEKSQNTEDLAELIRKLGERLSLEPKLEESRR
TRPC6 inh = mouse TRPC6 channel inhibitors, primary screen, cell-based, HEK293, membrane potential dye; AID 2553, 2010; B-score at 10 µM; 1.1% of 310,000 active; ACh-evoked depolarization; stronger effect = lower value; Short transient receptor potential channel 6 (Mus musculus), Q61143;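 active = B-score under library mean minus 3 SD, initial fluorescence not abnormally high, positive integrated signal ratio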;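 note: B-score derived from integrated fluorescence ratio over the kinetic read; more negative B-score means stronger inhibition of depolarization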
TRPC4 potent = positive allosteric modulators of TRPC4, primary screen, cell-based, mouse TRPC4beta, HEK293 mu-opioid, Fluo-4 calcium; Short transient receptor potential channel 4 (Mus musculus), Q9QUQ5; DAMGO EC20, Fluo-4 Ca2+ flux; stronger effect = higher value; B-score at 10 µM; 0.42% of 310,000 active; AID 2227, 2009;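 active = B-score of calcium response area above 5 SD of library B-scores, with initial fluorescence ratio within 5 SD of library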;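 note: B-score of integrated fluorescence ratio over time as area under calcium response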
Starred values were filed as active, the others as inactive; i = inactive.

SMILES | TRPC4 inh | TRPC4 agonist | TRPC6 activator | TRPC6 inh | TRPC4 potent
COc1ccc(C2CC(=O)N(CCCN(C)CCc3ccc(OC)c(OC)c3)C2)cc1 (centres undefined) | i | i | i | i | 13*
Cc1ccc(C)c(CN2CCC(CNC(=O)Nc3ccc(C)c(C)c3)CC2)c1 | i | i | i | i | 11*
CCOc1cc(CNCCCN2CCOCC2)cc(Br)c1OCc1ccccc1Cl | -7* | i | i | i | i
Cc1cc(C(=O)NC2CCCCC2C)c2ccccc2n1 (centres undefined) | i | i | i | i | i
O=C(CNS(=O)(=O)c1ccc(Br)cc1)Nc1ccc2c(c1)OCCO2 | i | i | i | i | i
CN(C(=O)c1cc2ccccc2oc1=O)C1(C)CCS(=O)(=O)C1 (centres undefined) | i | i | i | i | i
O=C(Nc1ccccc1)N1CCN(c2nc3ccccc3s2)CC1 | i | 43* | i | i | i
O=C(O)c1ccc(Oc2ccc(S(=O)(=O)c3ccc(C(=O)O)c(C(=O)O)c3)cc2)cc1 | i | i | i | i | i
O=C(NCCCO)c1c(O)c2cccc3c2n(c1=O)CCC3 | i | i | i | i | i
CC(C)(C)c1ccc(OCC(=O)NNC(=O)CCc2ccccc2)cc1 | i | i | i | i | i
CC(=O)Nc1c(C(=O)N2CCN(c3ccccn3)CC2)cnn1-c1ccc(C)cc1 | i | i | i | i | i
CC(C)(CO)NCc1c(OCc2ccc(Cl)cc2)ccc2ccccc12 | i | i | i | -6.7* | i
CN(C)CCOC(=O)C12CC3(C)CC(C)(CC(C)(C3)C1)C2 | i | 46* | i | i | i
CCN(CC)CCCOc1ccc(Cl)c(Cl)c1 | i | 46* | i | i | 24*
CCSc1nc(-c2ccccc2)nc2c1CCCC2 | i | i | i | i | i
O=C1C(Cl)=C(Nc2ccccc2)C(=O)c2ccccc21 | i | i | i | i | i
CCN1CCN(c2ccc(S(=O)(=O)N3CCCCC3)cc2NC(=O)Cc2ccc(Cl)c(Cl)c2)CC1 | i | 43* | i | i | i
CC(=O)N(Cc1c(C)nn(-c2ccccc2)c1Cl)c1ccc(Cl)cc1 | i | i | i | i | i
Cc1nc(NCCc2ccccc2)c(C#N)c(C)c1[N+](=O)[O-] | i | i | i | i | i
CN(C(=O)CCc1ccccc1F)C1CCCN(Cc2ccccc2F)C1 (centres undefined) | i | i | i | i | i
CC(C)(C)c1ccc(N2C(=N)SCC2=O)cc1 | i | i | i | i | 33*
Cc1ccc(O)c(C(=O)c2cc(C#N)c(=O)n(-c3c(C)n(C)n(-c4ccccc4)c3=O)c2)c1 | i | i | i | i | i
COc1cc(/C=N/N2CCN(c3ccccc3OC)CC2)ccc1OC(C)=O | i | i | i | i | i
COc1cc(/C=C2\SC(N3CCC(C)CC3)=NC2=O)ccc1O | -6* | i | i | i | i
CC(Oc1ccccc1)C(=O)Nc1ccc(C(N)=O)cc1 (centres undefined) | i | i | i | i | i
SMILES | TRPC4 inh | TRPC4 agonist | TRPC6 activator | TRPC6 inh | TRPC4 potent
O=C(CCC(=O)c1cccs1)NCc1cccc(C(F)(F)F)c1 | i | i | i | i | i
COC(=O)N1CCN(c2ccc(C)c(C)c2)CC1 | i | i | i | i | i
O=C(COC(=O)c1ccccc1C(=O)N1CCN(c2ccccc2)CC1)Nc1ccc(F)cc1 | i | i | i | i | 17*
O=C(CNS(=O)(=O)c1ccc2ccccc2c1)NCCc1ccccn1 | i | 137* | i | i | i
Cc1ccc(C(=O)NNC(=O)C2CSC3(C)CCC(=O)N23)cc1 (centres undefined) | i | i | i | i | 24*
CCn1c(N2CCN(C(=S)NCC(C)C)CC2)nc2ccccc21 | i | 105* | i | i | i
COCC(=O)Nc1ncc(S(=O)(=O)c2ccc([N+](=O)[O-])cc2)s1 | i | i | i | i | i
